The record followed here is article PMC11471106 (Drug Design, Development and Therapy, 2024).

The test system of this assay is MCF-7 cells. Kind of assay: Inhibition of [125I]I-AM uptake into MCF-7 cells by blocking agents. It counts as cell-based. The settings on record: blocking agent at 1 mm. Put shortly:
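Blocking uptake study in MCF-7 cells, cultured and given radiotracer as in the standard uptake assay (serum-free MEM + 0.2% BSA, 37 °C, gamma counting of lysate versus medium). Cells were treated separately with unlabelled parent compound, tamoxifen or 17β-estradiol, each at one stated concentration. Groups were compared by one-way ANOVA with Tukey's multiple comparison test.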

As to `C[C@]12CC[C@@H]3c4ccc(O)cc4CC[C@H]3[C@@H]1CC[C@@H]2O` [estradiol, 17 β -estradiol], the “effect on uptake of [125I]I-AM into MCF-7 cells” value is given as “not inhibited”. On to `CC/C(=C(\c1ccccc1)c1ccc(OCCN(C)C)cc1)c1ccccc1` [tamoxifen], for which the “effect on uptake of [125I]I-AM into MCF-7 cells” value is given as “significantly inhibited”.
